Test [1] has as its target T1, Adrenergic receptor alpha-2 (Rattus norvegicus, UniProt P22086+P19328+P22909).
T1 sequence (P22086 whole entry): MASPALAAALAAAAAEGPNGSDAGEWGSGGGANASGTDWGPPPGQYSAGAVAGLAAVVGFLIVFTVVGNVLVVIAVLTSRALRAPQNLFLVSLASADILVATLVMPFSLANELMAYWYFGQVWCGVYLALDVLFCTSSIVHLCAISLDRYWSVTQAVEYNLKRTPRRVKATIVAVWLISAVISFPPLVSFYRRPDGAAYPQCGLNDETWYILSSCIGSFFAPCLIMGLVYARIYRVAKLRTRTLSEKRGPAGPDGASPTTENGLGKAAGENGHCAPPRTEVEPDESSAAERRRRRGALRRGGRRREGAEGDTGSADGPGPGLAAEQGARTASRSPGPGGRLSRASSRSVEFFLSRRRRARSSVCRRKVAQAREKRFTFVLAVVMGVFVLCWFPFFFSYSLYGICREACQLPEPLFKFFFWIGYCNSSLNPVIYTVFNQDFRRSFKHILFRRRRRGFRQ
T1 sequence (P19328 whole entry): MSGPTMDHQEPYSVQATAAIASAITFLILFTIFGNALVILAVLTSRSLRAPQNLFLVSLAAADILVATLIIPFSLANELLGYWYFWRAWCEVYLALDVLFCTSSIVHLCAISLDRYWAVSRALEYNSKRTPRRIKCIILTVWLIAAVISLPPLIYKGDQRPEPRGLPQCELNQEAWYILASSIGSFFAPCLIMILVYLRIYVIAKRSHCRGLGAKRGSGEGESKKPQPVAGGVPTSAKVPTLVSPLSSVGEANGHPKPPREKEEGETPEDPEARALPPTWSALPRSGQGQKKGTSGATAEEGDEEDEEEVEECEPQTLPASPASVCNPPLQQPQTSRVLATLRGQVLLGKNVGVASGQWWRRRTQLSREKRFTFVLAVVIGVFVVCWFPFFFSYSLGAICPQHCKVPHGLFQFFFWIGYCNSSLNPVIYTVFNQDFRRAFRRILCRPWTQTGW
T1 sequence (P22909 whole entry): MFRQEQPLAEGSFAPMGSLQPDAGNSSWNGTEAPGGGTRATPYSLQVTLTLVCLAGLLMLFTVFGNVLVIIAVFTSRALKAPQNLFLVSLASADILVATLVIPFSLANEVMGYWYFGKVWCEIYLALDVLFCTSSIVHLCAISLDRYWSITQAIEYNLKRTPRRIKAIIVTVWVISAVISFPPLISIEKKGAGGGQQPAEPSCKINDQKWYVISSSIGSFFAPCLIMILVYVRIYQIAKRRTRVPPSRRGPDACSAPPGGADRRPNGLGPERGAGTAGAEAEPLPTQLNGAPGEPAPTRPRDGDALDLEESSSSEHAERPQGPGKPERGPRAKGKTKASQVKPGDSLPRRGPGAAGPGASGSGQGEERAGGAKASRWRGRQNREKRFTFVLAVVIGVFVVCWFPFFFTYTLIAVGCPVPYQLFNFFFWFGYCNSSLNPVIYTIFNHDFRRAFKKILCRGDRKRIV
Nature of the test: Binding affinity against the alpha-2 adrenergic receptor using [3H]- clonidine. In kind it is protein assay. In outline:
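α2 sites in rat cerebral cortex membranes (male Long-Evans, 150–250 g) labelled with [3H]clonidine at 0.4 nM final. (-)-Norepinephrine at 10 μM final was the reference. IC50 from four or five concentrations by nonlinear fit.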

Test [2] has as its system Rattus norvegicus. Nature of the test: Compound was tested for its affect on the accumulation of the dopamine metabolite homovanillic acid (HAV) in the rat striatum at 8 mg/kg dose after peroral administration. It is filed as functional. Particulars: route oral. In outline:
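Male Long–Evans rats were dosed orally and decapitated 2 h later. Striatal HVA was isolated on Sephadex G-10 and measured spectrofluorometrically, expressed as % control ± SEM.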

Test [3] has as its target GABA-A receptor; anion channel. Nature of the test: Displacement of [3H]-GABA from rat brain Gamma-aminobutyric acid receptor. In outline:
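GABA binding in membranes of rat whole brain minus cerebellum and brain stem (male Long-Evans, 150–250 g), using [3H]-GABA at 25 nM final. GABA at 1 mM final was the reference. IC50 from four or five concentrations by nonlinear curve fitting.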
For orientation: Displacement assays read how much labelled ligand stays bound in the presence of the test substance.

For test [4], the system named is Rattus norvegicus. Nature of the test: Compound was tested for serum prolactin assay method in rats at 1 mg/kg dose after peroral administration. In kind it is functional. Particulars: route oral. In outline:
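Seven-week-old male Sprague–Dawley rats, five per group, were dosed orally and killed by decapitation 1 h later. Serum prolactin from trunk blood was measured by radioimmunoassay with [125I]-PRL and expressed as % of control (mean ± SEM).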

For test [5], the species on record is Rattus norvegicus. Nature of the test: Compound was tested for its potential to produce clonic seizures in rats; + indicates compound is causing seizures. In kind it is functional, organism-based. The method, boiled down: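 Any sign of seizure marked the compound as seizure-causing; the outcome was not quantified.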
The species entered for test [6] is Rattus norvegicus. Nature of the test: Effective dose required for inhibition of Sidman avoidance in rats. In kind it is functional. The method, boiled down:
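Mature male Long–Evans rats, trained on a modified Sidman avoidance schedule in lever-equipped operant chambers, were dosed orally and tested in 6-h sessions. Inhibition was expressed as % of each animal's own nondrug responding. At least three doses were given to four animals, with sessions at least 1 week apart. ED50 from nonlinear regression of dose–effect.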

Test [7] concerns Rattus norvegicus. Nature of the test: Compound was tested for its effect on norepinephrine turnover in rat at dose of 64 mg/kg ip. It is filed as functional. The conditions noted are these: route intraperitoneal. The method, boiled down:
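Rats were given compound or vehicle ip 30 min before α-methyl-p-tyrosine (250 mg/kg ip) and killed 4 h later. Brain NE and DA were measured spectrofluorometrically, with at least five determinations per value, and expressed as % of vehicle-treated levels ± SEM.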

The target of a further test is T2, Adenosine receptor A1 (Rattus norvegicus, UniProt P25099).
T2 sequence (P25099 whole entry): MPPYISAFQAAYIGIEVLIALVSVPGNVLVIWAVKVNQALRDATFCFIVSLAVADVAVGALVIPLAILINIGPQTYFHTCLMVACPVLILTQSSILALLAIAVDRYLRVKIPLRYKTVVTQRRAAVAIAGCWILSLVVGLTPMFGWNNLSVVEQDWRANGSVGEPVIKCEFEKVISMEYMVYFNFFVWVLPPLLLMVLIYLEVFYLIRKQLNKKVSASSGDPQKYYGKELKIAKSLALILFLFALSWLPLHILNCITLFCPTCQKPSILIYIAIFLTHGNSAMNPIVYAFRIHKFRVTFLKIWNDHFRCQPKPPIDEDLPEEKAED
Nature of the test: Binding affinity towards rat brain adenosine A1 receptor using [3H]- CHA. In outline:
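Adenosine A1 binding in membranes of rat whole brain minus brain stem and cerebellum (male Long-Evans, 150–250 g), using [3H]-CHA at 1.0 nM final. Theophylline at 1 mM final was the reference. IC50 from four or five concentrations by nonlinear fit.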

The target of test [8] is Serotonin 2 (5-HT2) receptor (Rattus norvegicus, UniProt P30994+P08909+P14842). Nature of the test: Binding affinity towards 5-hydroxytryptamine 2 receptor in rat brain using [3H]spiroperidol. It is filed as tissue-based. The method, boiled down: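 Serotonin-2 sites in rat cerebral cortex membranes (male Long-Evans, 150–250 g) with [3H]spiroperidol at 0.2 nM final. (+)-Butaclamol at 1.0 μM final was the reference. IC50 from four or five concentrations by nonlinear curve fitting.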

This is an account of results in ChEMBL document CHEMBL1123363, “(5-Amino-1,3-dimethyl-1H-pyrazol-4-yl)(2-fluorophenyl)methanones . A series of novel potential antipsychotic agents” (J Med Chem, 1986).

Activity calls are given as the source filed them. No cut-off for these calls is given here. A value given as a limit tells only on which side of the number the result lay.

By IC50 is commonly meant the midpoint of a concentration-inhibition curve. For orientation: ED50 means the midpoint of the dose-response relation. A lower ED50 goes with an effect at a small dose.

With `CCN(CC)CC(=O)Nc1c(C(=O)c2ccccc2F)c(C)nn1C`, the IC50 in [1] and in test [3] was greater than 10 µM throughout. In addition, the Control in the test with Rattus norvegicus [2] is 131.9%; with Rattus norvegicus [4], 87.4%.
As to `Cc1nn(C)c(N)c1C(=O)c1ccccc1F`, the Clonic seizures entry in the test filed under Rattus norvegicus [5] is “Active”. The molecule further had an ED50 in the test filed under Rattus norvegicus [6] of 20 mg/kg.
In turn, `Cc1nn(C)c(NC(=O)CNCCCN2CCCCC2C)c1C(=O)c1ccccc1F` (centres undefined) registered a Control in the test with Rattus norvegicus [7] of 102.8%. In addition, the IC50 (at Adenosine receptor A1; in test [8]) was greater than 10 µM each time.
